{
  "source": "ChEMBL document CHEMBL4765301",
  "about": "“Discovery of novel TNNI3K inhibitor suppresses pyroptosis and apoptosis in murine myocardial infarction injury” (Eur J Med Chem, 2020)",
  "key": {"H9c2 [1]": {"system": "H9c2", "assay": "Inhibition of OGD-induced apoptosis in rat H9c2 cells assessed as reduction in GSDMD activation at 0.5 to 1 uM by Western blot analysis", "format": "functional, cell-based", "settings": "dose 0.5-1 µM", "outline": "(§1)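 H9c2 cells under OGD were treated with saline or 0.5 or 1.0 µM inhibitor. Cells were trypsinised, washed in cold PBS, lysed in RIPA with sonication and centrifuged 30 min. Total protein was quantified and separated by SDS-PAGE, then transferred to PVDF. Blots were probed with primary and secondary antibodies and detected by ECL.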"}, "H9c2 [2]": {"system": "H9c2", "assay": "Inhibition of OGD-induced apoptosis in rat H9c2 cells assessed as reduction in IL-1beta level at 0.5 to 1 uM by Western blot analysis", "format": "functional, cell-based", "settings": "dose 0.5-1 µM", "outline": "as §1"}, "H9c2 [3]": {"system": "H9c2", "assay": "Inhibition of OGD-induced apoptosis in rat H9c2 cells assessed as reduction in caspase1 activation at 0.5 to 1 uM by Western blot analysis", "format": "functional, cell-based", "settings": "dose 0.5-1 µM", "outline": "as §1"}, "H9c2 [4]": {"system": "H9c2", "assay": "Inhibition of JNK phosphorylation in rat H9c2 cells at 0.5 to 1 uM by Western blot analysis", "format": "cell-based", "settings": "dose 0.5-1 µM", "outline": "as §1"}, "H9c2 [5]": {"system": "H9c2", "assay": "Inhibition of OGD-induced apoptosis in rat H9c2 cells assessed as reduction in ASC level at 0.5 to 1 uM by Western blot analysis", "format": "functional, cell-based", "settings": "dose 0.5-1 µM", "outline": "as §1"}, "[6]": {"target": "T1, Serine/threonine-protein kinase TNNI3K (Homo sapiens) (UniProt Q59H18)", "T1 sequence (whole entry)": "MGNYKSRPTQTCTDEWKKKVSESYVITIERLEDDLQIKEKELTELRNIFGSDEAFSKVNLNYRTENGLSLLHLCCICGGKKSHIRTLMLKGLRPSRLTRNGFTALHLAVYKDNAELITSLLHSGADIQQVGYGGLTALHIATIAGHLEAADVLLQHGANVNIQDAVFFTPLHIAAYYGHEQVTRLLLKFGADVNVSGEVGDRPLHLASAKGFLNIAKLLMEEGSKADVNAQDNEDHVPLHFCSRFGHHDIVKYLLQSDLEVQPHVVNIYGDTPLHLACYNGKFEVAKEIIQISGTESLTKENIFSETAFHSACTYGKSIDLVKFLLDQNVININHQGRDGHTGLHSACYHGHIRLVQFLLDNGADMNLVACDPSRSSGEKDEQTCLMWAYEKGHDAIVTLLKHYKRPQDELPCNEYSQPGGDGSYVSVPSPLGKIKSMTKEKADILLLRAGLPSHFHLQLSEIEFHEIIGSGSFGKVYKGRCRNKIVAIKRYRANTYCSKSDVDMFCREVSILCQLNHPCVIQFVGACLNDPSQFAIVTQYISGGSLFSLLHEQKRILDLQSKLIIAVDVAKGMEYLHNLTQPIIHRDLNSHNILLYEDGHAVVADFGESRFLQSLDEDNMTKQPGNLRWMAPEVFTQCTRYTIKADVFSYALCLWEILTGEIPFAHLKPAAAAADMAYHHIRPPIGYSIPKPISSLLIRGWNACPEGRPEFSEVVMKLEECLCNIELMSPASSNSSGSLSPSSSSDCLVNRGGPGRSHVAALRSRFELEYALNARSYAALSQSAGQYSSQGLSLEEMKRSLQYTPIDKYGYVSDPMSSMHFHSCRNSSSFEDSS", "assay": "Inhibition of TNNI3K (unknown origin) assessed as residual activity at 1 uM using biotinylated CTnI as substrate by HTRF analysis relative to control", "outline": "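TNNI3K was assayed by HTRF using a GST-tagged TNNI3K kinase domain and a biotinylated cardiac troponin I substrate peptide, followed by the two HTRF detection reagents. Compounds were screened at 1.0 µM, then IC50s were determined.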"}, "H9c2 [7]": {"system": "H9c2", "assay": "Inhibition of OGD-induced apoptosis in rat H9c2 cells assessed as reduction in caspase1 level at 0.5 to 1 uM by Western blot analysis", "format": "functional, cell-based", "settings": "dose 0.5-1 µM", "outline": "as §1"}, "H9c2 [8]": {"system": "H9c2", "assay": "Inhibition of OGD-induced apoptosis in rat H9c2 cells assessed as necrotic cells at 0.5 uM incubated for 24 hrs by annexinV-FITC and PI staining based flow cytometry analysis (reference value: 2.45 %)", "format": "functional"}, "H9c2 [9]": {"system": "H9c2", "assay": "Inhibition of OGD-induced apoptosis in rat H9c2 cells assessed as early apoptotic cells at 1 uM incubated for 24 hrs by annexinV-FITC and PI staining based flow cytometry analysis (reference value: 3.53 %)", "format": "functional"}, "H9c2 [10]": {"system": "H9c2", "assay": "Inhibition of OGD-induced apoptosis in rat H9c2 cells assessed as reduction in caspase1 level at 0.5 to 1 uM by immunofluorescence staining based fluorescence microscopy", "format": "functional, cell-based", "settings": "dose 0.5-1 µM", "outline": "(§2)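 In OGD-exposed H9c2 cells treated with 0.5 or 1.0 µM inhibitor, intracellular distribution and co-localisation of caspase-1 and NLRP3 were assessed by immunofluorescence microscopy.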"}, "H9c2 [11]": {"system": "H9c2", "assay": "Inhibition of OGD-induced apoptosis in rat H9c2 cells assessed as reduction in NLRP3 level at 0.5 to 1 uM by immunofluorescence staining based fluorescence microscopy", "format": "functional, cell-based", "settings": "dose 0.5-1 µM", "outline": "as §2"}, "H9c2 [12]": {"system": "H9c2", "assay": "Inhibition of OGD-induced apoptosis in rat H9c2 cells assessed as late apoptotic cells at 1 uM incubated for 24 hrs by annexinV-FITC and PI staining based flow cytometry analysis (reference value: 9 %)", "format": "functional"}, "[13]": {"target": "T2, Serine/threonine-protein kinase TNNI3K (Rattus norvegicus) (UniProt Q7TQP6)", "T2 sequence (whole entry)": "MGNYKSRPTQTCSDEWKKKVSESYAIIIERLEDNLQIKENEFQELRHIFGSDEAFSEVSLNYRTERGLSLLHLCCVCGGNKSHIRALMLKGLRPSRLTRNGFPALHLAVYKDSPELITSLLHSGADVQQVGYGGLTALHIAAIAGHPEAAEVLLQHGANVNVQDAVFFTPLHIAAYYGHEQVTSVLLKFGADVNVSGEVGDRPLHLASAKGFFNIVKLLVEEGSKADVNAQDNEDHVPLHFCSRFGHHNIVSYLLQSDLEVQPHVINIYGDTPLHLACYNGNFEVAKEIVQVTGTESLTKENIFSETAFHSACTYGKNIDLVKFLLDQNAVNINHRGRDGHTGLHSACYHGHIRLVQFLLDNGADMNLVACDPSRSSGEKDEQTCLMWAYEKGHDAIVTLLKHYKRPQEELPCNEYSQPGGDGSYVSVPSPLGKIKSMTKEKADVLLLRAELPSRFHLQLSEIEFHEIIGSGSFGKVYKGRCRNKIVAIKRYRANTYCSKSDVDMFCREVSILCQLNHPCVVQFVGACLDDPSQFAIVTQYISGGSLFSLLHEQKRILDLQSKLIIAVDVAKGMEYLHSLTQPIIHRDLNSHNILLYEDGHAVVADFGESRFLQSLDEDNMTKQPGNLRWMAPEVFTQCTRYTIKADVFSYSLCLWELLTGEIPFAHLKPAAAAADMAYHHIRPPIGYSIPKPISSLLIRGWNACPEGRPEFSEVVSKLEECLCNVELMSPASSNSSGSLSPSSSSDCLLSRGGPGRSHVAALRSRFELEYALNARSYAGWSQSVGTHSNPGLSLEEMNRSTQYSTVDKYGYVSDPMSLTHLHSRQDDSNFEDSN", "assay": "Inhibition of TNNI3K in rat H9c2 cells assessed as reduction in p38 phosphorylation at 0.5 to 1 uM by Western blot analysis", "settings": "dose 0.5-1 µM"}},
  "note": "Activity calls are given as the source filed them. No cut-off for these calls is given here.",
  "data": [
    {"compound": "CN(C)CCCN1CCc2c(sc3ncnc(Nc4ccc(N(C)C)c(NC(=O)c5ccco5)c4)c23)C1", "values": [
      {"measurement": "inhibition", "setting": "H9c2 [1]", "value": "Active"},
      {"measurement": "inhibition", "setting": "H9c2 [2]", "value": "Active"},
      {"measurement": "inhibition", "setting": "H9c2 [3]", "value": "Active"},
      {"measurement": "inhibition", "setting": "H9c2 [4]", "value": "inactive"},
      {"measurement": "inhibition", "setting": "H9c2 [5]", "value": "Active"},
      {"measurement": "Activity", "setting": "[6]", "value": 28, "unit": "%"},
      {"measurement": "inhibition", "setting": "H9c2 [7]", "value": "inactive"},
      {"measurement": "inhibition at 0.5 µM", "setting": "H9c2 [8]", "value": 2.24, "unit": "%"},
      {"measurement": "inhibition at 1 µM", "setting": "H9c2 [9]", "value": 3.17, "unit": "%"},
      {"measurement": "inhibition", "setting": "H9c2 [10]", "value": "Active"},
      {"measurement": "inhibition", "setting": "H9c2 [11]", "value": "Active"},
      {"measurement": "inhibition at 1 µM", "setting": "H9c2 [12]", "value": 5.02, "unit": "%"},
      {"measurement": "inhibition", "setting": "[13]", "value": "Active"}
    ]}
  ]
}
